Screens: PubChem, several laboratories
STAT1 activator = STAT1 signaling activators, primary screen, cell-based, HTS, luciferase reporter; activation (% of control), % at 5.5 µM; 200,000 tested, 2.6% active; AID 932, 2007; NIH 3T3 STAT1-luciferase reporter, IFN-gamma, luminescence; 100% = IFN-gamma alone, no compound;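 active = activation above the screen-wide mean activation plus 3 SD, cut at about 130% in these data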
APP 5'UTR act = activators of APP 5'UTR luciferase reporter, primary screen, SH-SY5Y cells; activation, % at 2 µM; SH-SY5Y APP 5'UTR luciferase reporter, luminescence; zero percent = DMSO vehicle wells; 190,000 tested, 1% active; AID 1276, 2008;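 active = activation above a set limit, based on mean plus 3 SD of controls, cut at about 140% in these data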
Rad51 HR inh = human RAD51 strand exchange inhibitors, primary screen, biochemical, fluorescence; hRad51 DNA strand exchange, fluorescence dequenching; inhibition, % at 10 µM; 200,000 tested, 0.085% active; AID 1385, 2008;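 active = inhibition above 40% at the single screening dose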
Target sequence (Q06609 whole entry, looked up): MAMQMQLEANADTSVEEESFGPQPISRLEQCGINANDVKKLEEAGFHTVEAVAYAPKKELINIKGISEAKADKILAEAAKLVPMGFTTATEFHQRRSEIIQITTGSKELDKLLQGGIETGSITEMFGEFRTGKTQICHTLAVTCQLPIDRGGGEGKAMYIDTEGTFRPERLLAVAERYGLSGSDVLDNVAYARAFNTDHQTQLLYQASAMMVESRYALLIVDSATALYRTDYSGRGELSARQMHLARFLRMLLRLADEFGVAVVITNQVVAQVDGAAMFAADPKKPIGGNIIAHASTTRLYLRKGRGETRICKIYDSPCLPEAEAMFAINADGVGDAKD
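Material: human Rad51–ssDNA filaments; Probe or stimulus: labelled 47-mer dsDNA for strand exchange; Doses: single 10 µM dose; Incubation: 37 °C 15-min filament assembly, 30-min compound preincubation, 15-min exchange; Technique: FRET fluorescence dequenching, excitation 485 nm, emission 520 nm; Measure: Fluorescence-based percent inhibition, control- and blank-normalised; Benchmarks: plate control and blank wells.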
FLuc inh counter = firefly luciferase enzyme inhibitors, primary screen, artefact control for luciferase-based inhibitor screens, biochemical, luminescence, ATPLite | Luciferin 4-monooxygenase (Photinus pyralis), P08659 | 200,000 tested, 1.5% active | 10 min | inhibition, % at 10 µM;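 active = inhibition above about 50% when tested at 10 µM, limit read from the data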
FLuc act counter = FLuc activators, initial screening, artefact control for FLuc-dependent activation tests, biochemical, ATPlite luminescence. ATPlite luciferase biochemical, 10 min; 0 = ATP-free wells, 1 = DMSO control. activation factor at 10 µM. 200,000 tested, under 10 active. AID 1027, 2008;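 active = luciferase activation factor, scaled between plate controls, of at least 2 with compound at 10 µM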
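assay system = Luciferase/luciferin detection reagent, cell-free biochemical luciferase assay | also added = ATP substrate | times = 10 min post-reagent at room temperature | measured by = luminescence from luciferase reaction | measure = luciferase activation, seen as luminescence increase over controls | benchmarks = low control with PBS replacing ATP, high control enzyme plus ATP without compound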
NF-kB neuron act = activators of NF-kB expression in neurons, primary screen, cell-based, HTS | human neuronal cells, NF-kB reporter expression; hits give high values | fold change at 12.5 µM | 190,000 tested, 1.6% active; in the data active = fold change above about 3.3
Large screens that a line does not name were inactive. Shown are actives, neighbours in structure and some others; about 3.9% of the full set was active somewhere.

CN1CCN(CC(=O)Nc2nc(-c3ccccc3)cs2)CC1	none (no result: Rad51 HR inh)
NS(=O)(=O)c1ccc(O)c(N2C(=O)c3cccc4c(C(=O)c5ccccc5)ccc(c34)C2=O)c1	none
COC(=O)Nc1nnc(/C=C/c2ccc(OC)cc2)s1	FLuc inh counter 51.8
CCc1nnc(NC(=O)c2ccc(OC)cc2)s1	FLuc inh counter 83.2, NF-kB neuron act 4.01
COc1ccc(/C=C/c2nc(-c3ccccc3O)n(-c3ccccc3)n2)cc1	none (no result: Rad51 HR inh)
Cc1nn(C)c(Cl)c1S(=O)(=O)N1CCC(CO)(CCc2ccccc2)CC1	none
Cc1csc(Nc2ccc(Cl)cc2)n1	STAT1 activator 137.9
CSc1nc2ccc(NC(=O)c3cc4ccccc4o3)cc2s1	STAT1 activator 139.2, APP 5'UTR act 139.9, NF-kB neuron act 4.87
COC(=O)c1sc2nc(C)cc(C)c2c1N	none
Cc1ccc(C(C(=O)NC(C)(C)C)N(Cc2ccco2)C(=O)CCC(=O)Nc2nccs2)cc1 (centres undefined)	none (no result: Rad51 HR inh, FLuc inh counter, FLuc act counter, NF-kB neuron act)
O=C(Cn1nnc2ccccc2c1=O)N[C@H](C(=O)O)c1ccccc1	none (no result: STAT1 activator, APP 5'UTR act, FLuc inh counter, FLuc act counter, NF-kB neuron act)
COCCCNCCOCCOc1ccc(Cl)cc1C(C)(C)C	none
Fc1cccc(CSc2ccc(-c3ccc4c(c3)OCO4)nn2)c1	none
c1ccc(-c2c3ccccc3nc3[nH]c4ccccc4c23)cc1	none
NC(=O)[C@@H]1CCNc2c(I)cc([N+](=O)[O-])cc2C(=O)N[C@@H](CCC(=O)O)C(=O)N[C@@H](CO)C(=O)N1	none
Cc1ccc(-c2nc(N)s[n+]2-c2ccccc2)cc1	FLuc inh counter 80
CCn1c2ccccc2c2cc(NC(=O)c3cc(OC)cc(OC)c3)ccc21	NF-kB neuron act 4.05
Cc1ccnc(N(C(=O)c2cccs2)C(=O)c2cccs2)c1	none
Cc1cccc(NC2SC(=O)N(c3ccccc3)C2=O)c1 (centres undefined)	NF-kB neuron act 3.53
Cc1ccc(/C=N/Nc2nnc(Cl)c3ccccc23)cc1	STAT1 activator 131, APP 5'UTR act 159, FLuc inh counter 94, NF-kB neuron act 9.3 (no result: Rad51 HR inh)
c1ccc(Cc2nnc(-c3ccccc3)o2)cc1	STAT1 activator 130.2
COc1cc(/C=N/Nc2nnc3c(n2)[nH]c2ccccc23)ccc1O	STAT1 activator 132.9
Cc1ccc(NC(=O)N2C(=O)C3(OCCO3)c3ccccc32)cc1	STAT1 activator 138.1
CCc1n[nH]c(=S)n1/N=C/c1cc(Br)c(OC)cc1OC	none
COC(=O)/C=c1/sc2n(c1=O)CCN=2	none
CS(=O)(=O)c1ccc(CNC(=O)C2(C(F)(F)F)C/C(=C\Cc3ccccc3)CCCO2)cc1 (centres undefined)	none (no result: STAT1 activator, APP 5'UTR act, FLuc inh counter, FLuc act counter, NF-kB neuron act)
O=C1C2C3c4ccccc4C(c4ccccc43)C2C(=O)N1c1nc(-c2ccccc2)cs1 (centres undefined)	none
COc1ccc(OC)c(S(=O)(=O)N2CCN(c3ccccn3)CC2)c1	none
COc1ccc(NC(=O)c2noc3c2CCC3)cc1	STAT1 activator 138.6, APP 5'UTR act 142.7, NF-kB neuron act 3.96
CSc1ccc(/C=C/C(=O)c2ccc(O)cc2)cc1	FLuc inh counter 69.5, NF-kB neuron act 3.35
CCOc1ccc(NC(=O)NC(=O)N(C(C)C)S(C)(=O)=O)cc1	none
CCOC(=O)c1noc(C)c1C(=O)Nc1nccs1	NF-kB neuron act 5.95
O=C(Nc1nc2ccsc2c(=O)s1)c1ccc(F)cc1	none (no result: STAT1 activator, APP 5'UTR act, FLuc inh counter, FLuc act counter, NF-kB neuron act)
O=C(COc1ccc(Cl)cc1Cl)OCn1nnc2ccccc2c1=O	none
Cc1ccc(-c2ccnc(-c3ccc(O)cc3)n2)cc1	STAT1 activator 142
Cc1c(NC(=O)COC(=O)C2(c3ccc(F)cc3)CCCC2)c(=O)n(-c2ccccc2)n1C	none
COc1c(Cl)cc(Cl)cc1C(=O)Nc1ccc(C(=O)O)cc1	none
N/C(=N\OC(=O)/C=C/c1ccccc1Cl)c1ccncc1	APP 5'UTR act 235.3, NF-kB neuron act 3.8
Cc1ccc(NC(=O)c2ccc3ccccc3n2)cc1S(=O)(=O)N(C)C	STAT1 activator 134.1
Clc1ccc(OCCSc2ncccn2)c(Br)c1	STAT1 activator 143.5, APP 5'UTR act 174.2, FLuc inh counter 54.2
O=C(CCc1ccccc1)Nc1ccccc1F	STAT1 activator 144, NF-kB neuron act 3.5 (no result: APP 5'UTR act)
c1cncc(CSc2ccc(-c3ccc4c(c3)OCO4)nn2)c1	FLuc inh counter 53
